Laboratory results reported in ChEMBL document CHEMBL1132433, “6-Substituted 2-oxo-2H-1-benzopyran-3-carboxylic acid as a core structure for specific inhibitors of human leukocyte elastase” (J Med Chem, 1999).

Columns and labels:
[1] = biological target: T1, Neutrophil elastase (Homo sapiens) (UniProt P08246); test: Evaluation of kinetic parameter Ki/KI(1/M.1/S) by its ability to inhibit the HLE(Human Leukocyte Elastase) enzyme.
T1 sequence (whole entry): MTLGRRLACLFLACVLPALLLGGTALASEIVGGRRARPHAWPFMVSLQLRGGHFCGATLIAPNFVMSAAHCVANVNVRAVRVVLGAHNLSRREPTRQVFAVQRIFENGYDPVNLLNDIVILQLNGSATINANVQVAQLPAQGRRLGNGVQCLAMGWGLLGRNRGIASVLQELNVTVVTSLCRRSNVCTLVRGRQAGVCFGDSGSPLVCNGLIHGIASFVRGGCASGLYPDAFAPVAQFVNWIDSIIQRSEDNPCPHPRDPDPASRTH
How it was run: (§1)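 HLE, active-site titrated, assayed with MeO-Suc-AAPV-p-NA in 0.1 M Hepes, 0.5 M NaCl, 0.1% Tween 80, pH 8.0, 10% DMSO, 25 °C. Preincubation method ([HLE]0 20 nM, [I]0 1-10 µM) or progress curves (30 nM enzyme, [S]0 100 µM, [I]0 0.05-70 µM), 405 nm. Constants reflect the initial inactivation step. ki, KI fitted.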

[2] = biological target: Prothrombin (Homo sapiens) (UniProt P00734); test: Evaluation of kinetic parameter Ki/KI(1/M.1/S) by its ability to inhibit human thrombin.
How it was run: (§2)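 Human thrombin, active-site titrated, with chromogenic substrate S-2238 in 0.01 M Hepes, 0.01 M Tris, 0.1 M NaCl, 0.1% PEG6000, pH 7.5, 10% DMSO, 25 °C. Preincubation method ([THR]0 1.45 nM, [I]0 1-10 µM) or progress curves ([THR]0 0.58 nM, [S]0 10 µM, [I]0 1-14 µM), absorbance at 405 nm. ki and KI fitted; ki/KI = kobs/[I] at low inhibitor.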

[3] = biological target: Chymotrypsinogen A (Bos taurus) (UniProt P00766); test: Evaluation of kinetic parameter Ki/KI(1/M.1/S) by its ability to inhibit the Alpha-CT (Bovine alpha-chymotrypsin) enzyme; No inactivation at 10 uM
[4] = biological target: T1, Neutrophil elastase (Homo sapiens); test: Compound was evaluated for the kinetic parameter Ki/KI(1/M.1/S) by its ability to inhibit the HLE(Human Leukocyte Elastase) enzyme; No inactivation at 10 uM; how it was run: as §1
[5] = biological target: Chymotrypsinogen A (Bos taurus) (UniProt P00766); test: Evaluation of kinetic parameter Ki/KI(1/M.1/S) by its ability to inhibit the Alpha-CT (Bovine alpha-chymotrypsin) enzyme
[6] = biological target: T1, Neutrophil elastase (Homo sapiens); test: Evaluated for the kinetic parameter Ki/KI(1/M.1/S) by its ability to inhibit the HLE(Human Leukocyte Elastase) enzyme [ki(se-1) andKi(uM)]; how it was run: as §1
[7] = biological target: Prothrombin (Homo sapiens) (UniProt P00734); test: Compound was evaluated for the kinetic parameter Ki/KI(1/M.1/S) by its ability to inhibit human thrombin; how it was run: as §2
[8] = biological target: Chymotrypsinogen A (Bos taurus) (UniProt P00766); test: Compound was evaluated for the kinetic parameter Ki/KI(1/M.1/S) by its ability to inhibit the Alpha-CT (Bovine alpha-chymotrypsin) enzyme [ki(se-1) andKi(uM)]
[9] = biological target: Chymotrypsinogen A (Bos taurus) (UniProt P00766); test: Compound was evaluated for the kinetic parameter Ki/KI(1/M.1/S) by its ability to inhibit the Alpha-CT (Bovine alpha-chymotrypsin) enzyme[ki(se-1) andKi(uM)]
[10] = biological target: Chymotrypsinogen A (Bos taurus) (UniProt P00766); test: Compound was evaluated for the kinetic parameter Ki/KI(1/M.1/S) by its ability to inhibit the Alpha-CT (Bovine alpha-chymotrypsin) enzyme.

| Ki/KI [1] | Ki/KI [2] | Ki/KI [3] | Ki/KI [5] | Compound | also measured |
| --- | --- | --- | --- | --- | --- |
| 32800 M⁻¹ s⁻¹ | No inactivation | No inactivation | – | O=C(Oc1cncc(Cl)c1)c1cc2ccccc2oc1=O | – |
| 9100 M⁻¹ s⁻¹ | No inactivation | No inactivation | – | NCc1ccc2oc(=O)c(C(=O)Oc3cncc(Cl)c3)cc2c1 | – |
| 1000 M⁻¹ s⁻¹ | No inactivation | – | 2500 M⁻¹ s⁻¹ | Cc1cncc(OC(=O)c2cc3cc(CCl)ccc3oc2=O)c1 | – |
| 58000 M⁻¹ s⁻¹ | – | No inactivation | – | O=C(Oc1cncc(Cl)c1)c1cc2cc(Br)ccc2oc1=O | – |
| 107000 M⁻¹ s⁻¹ | No inactivation | No inactivation | – | CC(=O)OCc1ccc2oc(=O)c(C(=O)Oc3cncc(Cl)c3)cc2c1 | – |
| 32500 M⁻¹ s⁻¹ | No inactivation | No inactivation | – | Cc1ccc2oc(=O)c(C(=O)Oc3cncc(Cl)c3)cc2c1 | – |
| 45000 M⁻¹ s⁻¹ | No inactivation | No inactivation | – | CC(C)C(=O)OCc1ccc2oc(=O)c(C(=O)Oc3cncc(Cl)c3)cc2c1 | – |
| 62000 M⁻¹ s⁻¹ | No inactivation | No inactivation | – | CCC(=O)OCc1ccc2oc(=O)c(C(=O)Oc3cncc(Cl)c3)cc2c1 | – |

Continued, compound first:

| Compound | Ki/KI [1] | Ki/KI [2] | Ki/KI [3] | Ki/KI [5] | also measured |
| --- | --- | --- | --- | --- | --- |
| CC(C)(C)C(=O)OCc1ccc2oc(=O)c(C(=O)Oc3cncc(Cl)c3)cc2c1 | 95500 M⁻¹ s⁻¹ | No inactivation | No inactivation | – | – |
| COc1ccc(NC(=O)c2cc3cc(CCl)ccc3oc2=O)cn1 | – | – | No inactivation | – | Ki/KI [4]: No inactivation |
| Cc1ccc(OC(=O)c2cc3cc(CCl)ccc3oc2=O)cn1 | – | No inactivation | – | 1000 M⁻¹ s⁻¹ | Ki/KI [4]: No inactivation |
| Cc1ccc(OC(=O)c2cc3cc(CCl)ccc3oc2=O)c([N+](=O)[O-])n1 | – | – | – | 1500 M⁻¹ s⁻¹ | Ki/KI [4]: No inactivation |
| O=C(Oc1cncc(Cl)c1)c1cc2cc(CCl)ccc2oc1=O | – | – | – | – | Ki/KI [6]: 64600 M⁻¹ s⁻¹; Ki/KI [7]: 200 M⁻¹ s⁻¹; Ki/KI [8]: 31000 M⁻¹ s⁻¹ |
| O=C(Oc1cccnc1)c1cc2cc(CCl)ccc2oc1=O | – | No inactivation | – | – | Ki/KI [6]: 770 M⁻¹ s⁻¹; Ki/KI [8]: 14800 M⁻¹ s⁻¹ |
| O=C(Nc1cccnc1)c1cc2cc(CCl)ccc2oc1=O | – | – | – | – | Ki/KI [4]: No inactivation |
| O=C(Oc1cccnc1Cl)c1cc2cc(CCl)ccc2oc1=O | 3310 M⁻¹ s⁻¹ | – | – | 4300 M⁻¹ s⁻¹ | – |
| Cc1cccc(OC(=O)c2cc3cc(CCl)ccc3oc2=O)n1 | 200 M⁻¹ s⁻¹ | No inactivation | – | 3300 M⁻¹ s⁻¹ | – |
| CCCC(=O)OCc1ccc2oc(=O)c(C(=O)Oc3cncc(Cl)c3)cc2c1 | 72700 M⁻¹ s⁻¹ | No inactivation | No inactivation | – | – |
| O=C(Oc1cccnc1Br)c1cc2cc(CCl)ccc2oc1=O | – | – | – | – | Ki/KI [6]: 3000 M⁻¹ s⁻¹; Ki/KI [9]: 2700 M⁻¹ s⁻¹ |
| O=C(Oc1ccccc1)c1cc2cc(CCl)ccc2oc1=O | 23 M⁻¹ s⁻¹ | – | – | – | Ki/KI [7]: 200 M⁻¹ s⁻¹; Ki/KI [10]: 100000 M⁻¹ s⁻¹ |
| O=C(Oc1ccccn1)c1cc2cc(CCl)ccc2oc1=O | 420 M⁻¹ s⁻¹ | – | – | 1670 M⁻¹ s⁻¹ | Ki/KI [7]: 240 M⁻¹ s⁻¹ |
| O=C(Oc1cccc(Cl)n1)c1cc2cc(CCl)ccc2oc1=O | 26000 M⁻¹ s⁻¹ | – | – | 107000 M⁻¹ s⁻¹ | Ki/KI [7]: 7200 M⁻¹ s⁻¹ |
| O=C(Oc1cccnc1[N+](=O)[O-])c1cc2cc(CCl)ccc2oc1=O | 4000 M⁻¹ s⁻¹ | – | – | 4500 M⁻¹ s⁻¹ | – |
| Cc1ccnc(OC(=O)c2cc3cc(CCl)ccc3oc2=O)c1 | 300 M⁻¹ s⁻¹ | – | – | 5950 M⁻¹ s⁻¹ | Ki/KI [7]: 3900 M⁻¹ s⁻¹ |
| O=C(Oc1ccc(Cl)cn1)c1cc2cc(CCl)ccc2oc1=O | 110 M⁻¹ s⁻¹ | No inactivation | – | 2500 M⁻¹ s⁻¹ | – |
| O=C(Nc1cccnc1Cl)c1cc2cc(CCl)ccc2oc1=O | – | – | No inactivation | – | Ki/KI [4]: No inactivation |
